The source of these data is ChEMBL document CHEMBL3817728, “Synthesis, Evaluation, and Mechanism Study of Novel Indole-Chalcone Derivatives Exerting Effective Antitumor Activity Through Microtubule Destabilization in Vitro and in Vivo” (J Med Chem, 2016).

Test [1] can be described thus: Cytotoxicity against human HCT8 cells assessed as cell viability after 48 hrs by MTT assay. Type of test: functional, cell-based. The settings on record: HCT-8, 48 h. The essentials:
(§1)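 Cancer cell lines treated with compound for 48 h, and viability read by MTT assay. IC50 given as mean ± SD from at least three independent experiments.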
For orientation: Formazan colour is commonly taken as a measure of viable cells.

Another test has as its system A549. Nature of the test: Cytotoxicity against human A549 cells assessed as cell viability after 48 hrs by MTT assay. The format is functional, cell-based. The settings on record: A549, 48 h. Summed up:
as §1

The subject of the next test is A2780. The experiment in a line: Cytotoxicity against human A2780 cells assessed as cell viability after 48 hrs by MTT assay. The settings on record: A2780, 48 h. Type of test: functional, cell-based. The essentials:
as §1

Test [2] can be described thus: Cytotoxicity against human Bel7402 cells assessed as cell viability after 48 hrs by MTT assay. The format is functional, cell-based. The conditions noted are these: Bel-7402, 48 h. The essentials:
as §1

For another test, the system named is HeLa. The experiment in a line: Cytotoxicity against human HeLa cells assessed as cell viability after 48 hrs by MTT assay. The format is functional, cell-based. Summed up:
as §1

For the next test, the system named is MCF7. Nature of the test: Cytotoxicity against human MCF7 cells assessed as cell viability after 48 hrs by MTT assay. Type of test: functional, cell-based. The settings on record: MCF7, 48 h. The essentials: as §1
Test [3] in a line: Cytotoxicity against human A2780/TAX cells assessed as growth inhibition after 48 hrs by MTT assay. Type of test: functional, cell-based. The essentials:
(§2)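 Drug-resistant lines were tested by a 48 h MTT viability assay. IC50 was derived from dose-response curves and reported as mean ± SE of at least three independent experiments.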

Test [4] in a line: Cytotoxicity against human HCT8/VCT cells assessed as growth inhibition after 48 hrs by MTT assay. Type of test: functional, cell-based. The essentials:
as §2

Test [5] is described as follows: Cytotoxicity against human MCF7/DX cells assessed as growth inhibition after 48 hrs by MTT assay. The format is functional, cell-based. The essentials: as §2
Test [6] in a line: Cytotoxicity against human A549/CDDP cells assessed as growth inhibition after 48 hrs by MTT assay. Type of test: functional, cell-based. The settings on record: A549, 48 h. The essentials:
as §2

The target of another test is Tubulin (Sus scrofa, UniProt P02554+P02550). Nature of the test: Inhibition of porcine brain tubulin polymerization measured every 60 secs for 60 mins by DAPI staining-based fluorescence assay.

The structures appear in SMILES notation.

In the case of `COc1ccc2[nH]cc(/C=C/C(=O)c3cc(OC)c(OC)c(OC)c3)c2c1`, the IC50 (in [1]; with A549; in the test on A2780; in [2]; in the test with HeLa; with MCF7) was > 1000 nM each time.

Turning to `COc1cc(C(=O)/C(C)=C/c2cn(C)c3cccc(OC)c23)cc(OC)c1OC`, the IC50 (in test [1]; in the test with A549; in the test on A2780; in test [2]; with HeLa; in the test with MCF7) was > 1000 nM throughout.

As for `COc1cc(C(=O)/C=C/c2cccc3[nH]ccc23)cc(OC)c1OC`, the concentration for half-maximal inhibition (IC50) (as a rule, the concentration that gives 50% inhibition) turned out to be 57 nM in [1]; 36 nM in the test with A549; 41 nM with A2780; 63 nM in test [2]; 38 nM in the test on HeLa; 50 nM with MCF7.

On to `CC(=O)O[C@H]1C(=O)[C@@]2(C)[C@H]([C@H](OC(=O)c3ccccc3)[C@]3(O)C[C@H](OC(=O)[C@H](O)[C@@H](NC(=O)c4ccccc4)c4ccccc4)C(C)=C1C3(C)C)[C@]1(OC(C)=O)CO[C@@H]1C[C@@H]2O` [PACLITAXEL], for which the IC50 was 5680 nM in [3]; 19 nM in test [1]; 125 nM in test [4]; 135 nM in [5]; 5 nM with A2780; 23 nM in [6].

Take `COc1cc(C(=O)/C=C/c2ccc3c(ccn3C)c2)cc(OC)c1OC`: the IC50 in test [1] amounted to 67 nM; in the test with A549 it was 53 nM; in the test with A2780, 45 nM; in test [2], 77 nM; in the test with HeLa, 57 nM; in the test on MCF7 it was 61 nM.

For the compound `COc1ccc2c(c1)c(/C=C/C(=O)c1ccc(OC)c3c1OC(C)(C)C=C3)cn2C`, the IC50 amounted to 675 nM in [1]; 452 nM in the test on A549; 497 nM in the test on A2780; 389 nM in test [2]; 415 nM in the test with HeLa; 567 nM in the test on MCF7.

As to `COc1cc(C(=O)/C=C/c2cn(C)c3cccc(OC)c23)cc(OC)c1OC`, the IC50 (in test [1]; in the test on A549; in the test with A2780; in [2]; with HeLa; with MCF7) was > 1000 nM in each case.

For the compound `COc1ccc2[nH]cc(/C=C(\C)C(=O)c3cc(OC)c(OC)c(OC)c3)c2c1`, the IC50 in [1] is 48 nM; in the test with A549, 74 nM; at Tubulin it was 5060 nM; in the test with A2780 it was 32 nM; in test [2] it was 96 nM; with HeLa, 78 nM. In addition, the IC50 in the test on MCF7 was 33 nM.

Consider `COc1ccc2[nH]cc(/C=C/C(=O)c3ccc(OC)c4c3OC(C)(C)C=C4)c2c1`, for which the IC50 amounted to 557 nM in [1]; 272 nM in the test on A549; 398 nM in the test on A2780; 456 nM in [2]; 327 nM in the test on HeLa; 782 nM in the test with MCF7.

Take `CCCn1cc(/C=C(\C)C(=O)c2cc(OC)c(OC)c(OC)c2)c2ccc(OC)cc21`: the IC50 in test [1] was 679 nM; in the test on A549, 514 nM; in the test on A2780 it was 597 nM; in [2], 614 nM; in the test on HeLa, 531 nM; in the test with MCF7, 497 nM.

Take `COc1ccc2c(/C=C/C(=O)c3cc(OC)c(OC)c(OC)c3)c[nH]c2c1`: the IC50 was 274 nM in [1]; 224 nM with A549; 118 nM in the test on A2780; 351 nM in [2]; 261 nM in the test on HeLa; 246 nM in the test on MCF7.

Take `CCn1cc(/C=C(\C)C(=O)c2cc(OC)c(OC)c(OC)c2)c2ccc(OC)cc21`: the IC50 in test [1] was 56 nM; with A549 it was 39 nM; in the test with A2780, 21 nM; in test [2], 15 nM; in the test on HeLa, 65 nM; with MCF7, 32 nM.

Consider `COc1cc(C(=O)/C=C/c2c[nH]c3cccc(OC)c23)cc(OC)c1OC`, for which the IC50 (in test [1]; with A549; in the test with A2780; in test [2]; with HeLa; in the test with MCF7) was > 1000 nM throughout.

With `COc1cc(C(=O)/C(C)=C/c2c[nH]c3cccc(OC)c23)cc(OC)c1OC`, the IC50 (in [1]; in the test on A549; in the test with A2780; in test [2]; with HeLa; in the test with MCF7) was > 1000 nM each time.

For the compound `COc1cc2c(c(OC)c1OC)C/C(=C\c1cccc3[nH]ccc13)C2=O`, the IC50 worked out at 38 nM in test [1]; 26 nM in the test with A549; 35 nM in the test on A2780; 35 nM in test [2]; 27 nM in the test with HeLa; 47 nM in the test on MCF7.

Turning to `C=Cn1cc(/C=C(\C)C(=O)c2cc(OC)c(OC)c(OC)c2)c2ccc(OC)cc21`, the IC50 is 79 nM in [1]; 89 nM in the test on A549; 49 nM in the test with A2780; 91 nM in test [2]; 67 nM in the test on HeLa; 64 nM in the test with MCF7.

As to `COc1ccc2c(c1)c(/C=C/C(=O)c1cc(OC)c(OC)c(OC)c1)cn2C`, the IC50 in test [1] stood at 315 nM; with A549, 164 nM; in the test on A2780, 283 nM; in [2], 256 nM; with HeLa, 531 nM; in the test on MCF7 it was 231 nM.

As to `COc1ccc(C(=O)/C=C/c2cn(C)c3cccc(OC)c23)c2c1C=CC(C)(C)O2`, the IC50 (in test [1]; with A549; in the test on A2780; in test [2]; in the test with HeLa; in the test on MCF7) was > 1000 nM each time.

With `COc1cc(C(=O)/C=C/c2ccc3[nH]ccc3c2)cc(OC)c1OC`, the IC50 in [1] came to 34 nM; in the test on A549, 33 nM; in the test with A2780 it was 28 nM; in [2], 34 nM; in the test on HeLa, 22 nM; with MCF7, 28 nM.

Consider `COc1ccc(C(=O)/C=C/c2c[nH]c3cccc(OC)c23)c2c1C=CC(C)(C)O2`, for which the IC50 (in [1]; with A549; in the test with A2780; in [2]; in the test with HeLa; in the test with MCF7) was > 1000 nM throughout.

For the compound `COc1cc(C(=O)/C=C/c2cccc3c2ccn3C)cc(OC)c1OC`, the IC50 in test [1] turned out to be 41 nM; with A549, 30 nM; in the test with A2780 it was 23 nM; in [2], 32 nM; with HeLa, 31 nM; with MCF7, 38 nM.

For the compound `COc1ccc2c(c1)c(/C=C(\C)C(=O)c1cc(OC)c(OC)c(OC)c1)cn2C`, the IC50 in [1] was found to be 726 nM; in the test on A549, 331 nM; in the test with A2780, 427 nM; in test [2], 356 nM; in the test on HeLa, 235 nM; in the test with MCF7, 548 nM.

Regarding `COc1ccc2c(/C=C(\C)C(=O)c3cc(OC)c(OC)c(OC)c3)cn(CCO)c2c1`, the IC50 was determined as 20 nM in [1]; 25 nM in the test with A549; 31 nM in the test with A2780; 21 nM in [2]; 35 nM in the test with HeLa; 14 nM with MCF7.

In the case of `COc1ccc2c(/C=C/C(=O)c3cc(OC)c(OC)c(OC)c3)cn(C)c2c1`, the IC50 in test [1] turned out to be 47 nM; in the test with A549 it was 23 nM; against Tubulin, 3480 nM; with A2780 it was 25 nM; in test [2] it was 61 nM; in the test on HeLa, 62 nM. Besides, in the test on MCF7, the IC50 was determined as 87 nM.

In the case of `COc1ccc2c(/C=C/C(=O)c3ccc(OC)c4c3OC(C)(C)C=C4)cn(C)c2c1`, the IC50 in test [1] turned out to be 87 nM; in the test on A549, 58 nM; in the test with A2780, 61 nM; in [2], 97 nM; in the test on HeLa, 93 nM; in the test on MCF7, 45 nM.

On to `COc1ccc2c(/C=C/C(=O)c3ccc(OC)c4c3OC(C)(C)C=C4)c[nH]c2c1`, for which the IC50 worked out at 77 nM in test [1]; 55 nM in the test on A549; 4390 nM on Tubulin; 41 nM in the test with A2780; 78 nM in test [2]; 49 nM in the test with HeLa. The IC50 with MCF7 was 56 nM.

Take `COc1ccc2c(/C=C(\C)C(=O)c3cc(OC)c(OC)c(OC)c3)cn(CO)c2c1`: the IC50 in test [1] came to 17 nM; in the test on A549, 8 nM; at Tubulin it was 3590 nM; with A2780, 21 nM; in test [2], 9 nM; with HeLa it was 13 nM. Besides, in the test with MCF7, the IC50 stood at 19 nM.

As for `COc1ccc2c(/C=C(\C)C(=O)c3cc(OC)c(OC)c(OC)c3)cn(C)c2c1`, the 50% inhibitory concentration (IC50) worked out at 61 nM in [1]; 41 nM in the test with A549; 34 nM with A2780; 28 nM in test [2]; 31 nM in the test on HeLa; 42 nM in the test on MCF7.

As to `COc1ccc2c(/C=C(\C)C(=O)c3cc(OC)c(OC)c(OC)c3)cn(CCBr)c2c1`, the 50% inhibitory concentration (IC50) in test [1] came to 169 nM; with A549, 126 nM; in the test on A2780, 274 nM; in test [2], 259 nM; in the test with HeLa it was 146 nM; with MCF7 it was 389 nM.
